Laboratory results: ChEMBL document CHEMBL4190216, “Asymmetric 1,5-diarylpenta-1,4-dien-3-ones: Antiproliferative activity in prostate epithelial cell models and pharmacokinetic studies” (Eur J Med Chem, 2017)

Experiments:
[1] = system: PC-3; assay: Antiproliferative activity against human PC3 cells assessed as decrease in cell viability after 3 days by WST assay; type: functional, cell-based; conditions: PC-3, 72 h
Outline: (§1)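 Cells were seeded at 3,200 per well. PC-3 and LNCaP were grown in RPMI-1640 and DU-145 in EMEM, each with 10% FBS and 1% penicillin/streptomycin, at 37 °C and 5% CO2. Cells were exposed for 3 days to at least five concentrations, with DMSO as vehicle control. WST-1 reagent was then added for 3 h at 37 °C and absorbance read at 430 nm. IC50 came from linear inhibition, averaged over triplicates.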

[2] = system: DU-145; assay: Potency index, ratio of curcumin IC50 to test compound IC50 for human DU145 cells; type: functional
[3] = system: LNCaP; assay: Potency index, ratio of curcumin IC50 to test compound IC50 for human LNCAP cells; type: functional
[4] = system: LNCaP; assay: Antiproliferative activity against human LNCAP cells assessed as decrease in cell viability after 3 days by WST assay; type: functional, cell-based; conditions: 72 h; outline: as §1
[5] = system: PC-3; assay: Potency index, ratio of curcumin IC50 to test compound IC50 for human PC3 cells; type: functional
[6] = system: DU-145; assay: Antiproliferative activity against human DU145 cells assessed as decrease in cell viability after 3 days by WST assay; type: functional, cell-based; conditions: DU-145, 72 h; outline: as §1
[7] = system: PWR-1E; assay: Potency index, ratio of curcumin IC50 to test compound IC50 for human PWR-1E cells expressing androgen receptor and PSA; type: functional
[8] = system: PWR-1E; assay: Antiproliferative activity against human PWR-1E cells expressing androgen receptor and PSA assessed as decrease in cell viability after 3 days by WST assay; type: functional, cell-based; conditions: 72 h
Outline: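 Non-malignant prostate epithelial PWR-1E (adenovirus 12/SV40-immortalized) was seeded at 5,000 per well. Cells were exposed for 3 days at 37 °C in a CO2 incubator to at least five concentrations, with DMSO as vehicle control. WST-1 reagent was then added for 3 h at 37 °C and absorbance read at 430 nm. IC50 came from linear inhibition, as the mean of triplicate determinations.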

[9] = Retention time of the compound; type: physicochemical
[10] = Drug level in human liver microsomes treated with (1E,4E)-1-(1-(sec-Butyl)1H-imidazol-2-yl)-5-(2-methyl-4-(trifluoromethyl)thiazol-5-yl)penta-1,4-dien-3-one at 10 mM after 60 mins by UHPLC analysis; type: ADME, microsome
Outline: (§2)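 Pooled human liver microsomes in potassium phosphate buffer (pH 7.4) with NADPH solutions A and B were preincubated for 5 min at 37 °C. Compound was then added from a 10 mM stock (3 μL into 300 μL total) and incubated 60 min at 37 °C. Reactions were quenched with an equal volume of methanol and centrifuged (10,000 × g, 4 min, 4 °C). Supernatant went to UHPLC–high-resolution MS for metabolite identification.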

[11] = Drug level in human liver microsomes treated with (1E,4E)-1-(1-Ethyl1H-benzo[d]imidazol-2-yl)-5-(2-methyl-4-(trifluoromethyl)thiazol-5-yl)penta-1,4-dien-3-one at 10 mM after 60 mins by UHPLC analysis; type: ADME, microsome; conditions: 1 h; outline: as §2

Compound	IC50 [1] [µM]	IC50 [4] [µM]	IC50 [6] [µM]	Retention_time [9] [min]	Drug metabolism [10]	Drug metabolism [11]	Ratio IC50 [2]	Ratio IC50 [3]	Ratio IC50 [5]	Ratio IC50 [7]	IC50 [8] [µM]
Cc1nc(C(F)(F)F)c(/C=C/C(=O)/C=C/c2nc3ccccc3n2C)s1	0.48	0.34	0.78	–	–	–	34	40	53	–	–
CCCn1c(/C=C/C(=O)/C=C/c2ccccn2)nc2ccccc21	0.25	0.17	0.32	–	–	–	82	80	102	443	0.02
Cc1cccc(/C=C/C(=O)/C=C/c2ccccn2)n1	0.54	0.3	0.63	–	–	–	42	45	47	–	–
CCn1c(/C=C/C(=O)/C=C/c2ccccn2)nc2ccccc21	0.23	0.12	0.46	–	–	–	57	113	111	221	0.04
CCCC(C)n1ccnc1/C=C/C(=O)/C=C/c1nc2ccccc2n1C(C)CCC (stereo not drawn)	0.14	0.37	0.28	–	–	–	94	37	182	221	0.04
Cc1cc(/C=C/C(=O)/C=C/c2ccccn2)no1	0.45	0.31	0.7	–	–	–	38	44	57	–	–
CC(C)Cn1ccnc1/C=C/C(=O)/C=C/c1nc2ccccc2n1CC(C)C	0.2	0.56	0.37	–	–	–	71	24	127	–	–
CCCn1c(/C=C/C(=O)/C=C/c2sc(C)nc2C(F)(F)F)nc2ccccc21	0.55	0.46	0.84	–	–	–	31	30	46	–	–
CCC(C)n1cc(O)nc1/C=C/C(=O)/C=C/c1sc(C)nc1C(F)(F)F (stereo not drawn)	–	–	–	3.32	Metabolite_Detected	–	–	–	–	–	–
CCn1c(/C=C/C(=O)/C=C(\O)c2sc(C)nc2C(F)(F)F)nc2ccccc21	–	–	–	4.66	–	Metabolite_Detected	–	–	–	–	–
CCCCn1ccnc1/C=C/C(=O)/C=C/c1nc2ccccc2n1CCCC	0.19	0.4	0.31	–	–	–	85	34	134	–	–
Cn1c(/C=C/C(=O)/C=C/c2ccccn2)nc2ccccc21	0.56	0.18	0.68	–	–	–	39	76	45	–	–
Cn1cc(Br)c(/C=C/C(=O)/C=C/c2ccccn2)n1	0.31	0.22	0.5	–	–	–	53	62	82	89	0.1
COc1cc(/C=C/C(=O)/C=C/c2ccccn2)cc(OC)c1OC	0.84	0.4	0.83	–	–	–	32	34	30	–	–
CC(C)n1ccnc1/C=C/C(=O)/C=C/c1nc2ccccc2n1C(C)C	0.18	0.26	0.13	–	–	–	138	52	141	293	0.03
CC(C)CCn1ccnc1/C=C/C(=O)/C=C/c1nc2ccccc2n1CCC(C)C	0.21	0.93	0.77	–	–	–	34	41	121	–	–
CCC(C)n1ccnc1/C(O)=C/C(=O)/C=C/c1sc(C)nc1C(F)(F)F (stereo not drawn)	–	–	–	3.7	Metabolite_Detected	–	–	–	–	–	–
COc1ccc(/C=C/C(=O)/C=C/c2ccccn2)cc1OC	1.7	1.76	2.05	–	–	–	13	8	15	–	–
Cc1nc(C(F)(F)F)c(/C=C/C(=O)/C=C/c2nc3ccccc3n2C(C)C)s1	0.34	0.3	0.57	–	–	–	46	45	75	177	0.05
CCn1c(/C(O)=C/C(=O)/C=C/c2sc(C)nc2C(F)(F)F)nc2ccccc21	–	–	–	4.54	–	Metabolite_Detected	–	–	–	–	–
COc1cc(/C=C/C(=O)CC(=O)/C=C/c2ccc(O)c(OC)c2)ccc1O [CURCUMIN]	–	–	–	–	–	–	–	–	–	–	8.85

Now from value to compound, other results behind:

IC50 [1] [µM]	IC50 [4] [µM]	IC50 [6] [µM]	Retention_time [9] [min]	Drug metabolism [10]	Drug metabolism [11]	Compound	Ratio IC50 [2]	Ratio IC50 [3]	Ratio IC50 [5]	Ratio IC50 [7]	IC50 [8] [µM]
0.72	0.66	0.67	–	–	–	CCC(C)n1ccnc1/C=C/C(=O)/C=C/c1cc(OC)c(OC)c(OC)c1 (stereo not drawn)	39	21	35	–	–
1.33	0.91	0.85	–	–	–	CCC(C)n1ccnc1/C=C/C(=O)/C=C/c1ccc(OC)c(OC)c1 (stereo not drawn)	31	15	19	–	–
6.86	4.05	3.68	–	–	–	CC(C)n1ccnc1/C=C/C(=O)/C=C/c1cnc(N2CCCC2)s1	7	3	4	–	–
0.8	0.54	0.66	–	–	–	Cc1nc(-c2ccncc2)sc1/C=C/C(=O)/C=C/c1nccn1C(C)C	40	25	32	–	–
0.39	0.17	0.42	–	–	–	CCC(C)n1ccnc1/C=C/C(=O)/C=C/c1nccs1 (stereo not drawn)	62	80	64	63	0.14
0.37	0.24	0.75	–	–	–	CCC(C)n1ccnc1/C=C/C(=O)/C=C/c1conc1C (stereo not drawn)	35	57	69	–	–
3.4	2.17	2.55	–	–	–	CC(C)n1ccnc1/C=C/C(=O)/C=C/c1cnc(N2CCCCC2)s1	10	6	8	–	–
0.3	0.24	0.34	–	–	–	CCC(C)n1ccnc1/C=C/C(=O)/C=C/c1ccccn1 (stereo not drawn)	77	57	85	52	0.17
0.33	0.31	0.28	–	–	–	CCC(C)n1ccnc1/C=C/C(=O)/C=C/c1nn(C)cc1Br (stereo not drawn)	94	44	76	63	0.14
0.31	0.24	0.53	–	–	–	CCC(C)n1ccnc1/C=C/C(=O)/C=C/c1cc(C)on1 (stereo not drawn)	50	57	82	81	0.11
0.26	0.26	0.29	–	–	–	CCC(C)n1ccnc1/C=C/C(=O)/C=C/c1cccc(C)n1 (stereo not drawn)	90	52	98	68	0.13
–	–	–	3.97	Metabolite_Detected	–	CCC(C)n1ccnc1/C=C/C(=O)/C=C(\O)c1sc(C)nc1C(F)(F)F (stereo not drawn)	–	–	–	–	–
2.27	1.41	1.32	–	–	–	CC(C)n1ccnc1/C=C/C(=O)/C=C/c1cnc(N2CCOCC2)s1	20	10	11	–	–
0.24	0.33	0.35	–	–	–	CCC(C)n1ccnc1/C=C/C(=O)/C=C/c1nc2ccccc2n1C(C)CC (stereo not drawn)	75	41	106	–	–
0.55	0.45	1.13	–	–	–	O=C(/C=C/c1ccccn1)/C=C/c1nccs1	23	30	46	–	–
